Data on 24 compounds can be found in ChEMBL document CHEMBL1134389, “Mapping and fitting the peripheral benzodiazepine receptor binding site by carboxamide derivatives. Comparison of different approaches to quantitative ligand-receptor interaction modeling” (J Med Chem, 2001).

The target of this assay is Translocator protein (Rattus norvegicus, UniProt P16257). In words: Test in vitro, for potential ability to displace [3H]1 from PBR in rat brain cortex. The assay is classed as tissue-based. The procedure, abridged:
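Rat cortical membranes homogenized in ice-cold PBS (50 mM, pH 7.4) with 100 mM NaCl, spun at 1000g, then pellet washed three times at 50000g and resuspended in PBS. Assay stopped by GF/B filtration, counted by liquid scintillation. IC50 fitted from six displacer concentrations, triplicate.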

Chain of Translocator protein (P16257 whole entry, looked up): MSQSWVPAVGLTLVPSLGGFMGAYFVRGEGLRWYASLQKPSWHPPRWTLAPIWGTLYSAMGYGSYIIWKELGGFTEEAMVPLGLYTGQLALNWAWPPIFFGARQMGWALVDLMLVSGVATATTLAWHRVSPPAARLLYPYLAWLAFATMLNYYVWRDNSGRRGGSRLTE

For `CCCN(CCC)C(=O)c1c(CN(CC)Cc2ccccc2)nc2ccccc2c1-c1ccccc1`, the IC50 came to 456 nM.
Turning to `CCN(CC)C(=O)c1cc(-c2ccccc2)c2ccccc2c1`, the concentration for half-maximal inhibition (IC50) was 5 nM.
The compound `CCOC(=O)c1c(CN2CCc3ccccc3C2)nc2ccccc2c1-c1ccccc1` returned an IC50 of 1190 nM.
On to `CCN(Cc1ccccc1)Cc1nc2ccccc2c(-c2ccccc2)c1C(=O)N(CC)CC`, for which the IC50 was 373 nM.
As for `CCN(Cc1ccccc1)Cc1nc2ccccc2c(-c2ccccc2)c1C(=O)N(C)C`, the figure is 229 nM; as for `CCCN(CCC)C(=O)c1c(C)nc2ccccc2c1-c1ccccc1`, > 10000 nM; as for `CCN(Cc1ccccc1)Cc1ccccc1C(=O)N(C)C`, > 10000 nM.
In the case of `CCN(Cc1ccccc1)Cc1nc2ccccc2c(-c2ccccc2)c1C(=O)NCc1ccccc1` it was 2900 nM.
As for `CCOC(=O)c1c(CN(CC)Cc2ccccc2)nc2ccccc2c1-c1ccccc1`, the figure is 700 nM.
In the case of `Cc1nc2ccccc2c(-c2ccccc2)c1C(=O)N(C)c1ccccc1`, the IC50 is > 10000 nM.
The compound `CCCN(CCC)C(=O)c1ccccc1CN(CC)Cc1ccccc1` had an IC50 of 8870 nM.
As for `CCN(Cc1ccccc1)Cc1ccccc1C(=O)N(C)c1ccccc1`, the figure is > 10000 nM; as for `CCN(Cc1ccccc1)Cc1cc(-c2ccccc2)c2ccccc2n1`, 3400 nM; as for `CCCNC(=O)c1c(CN(CC)Cc2ccccc2)nc2ccccc2c1-c1ccccc1`, 872 nM.
As for `CCN(Cc1ccccc1)Cc1nc2ccccc2c(-c2ccccc2)c1C(=O)N(C)c1ccccc1`, the figure is 1320 nM; as for `O=C1c2c(nc3ccccc3c2-c2ccccc2)CN1Cc1ccc(Cl)cc1`, 210 nM; as for `CCN(Cc1ccccc1)Cc1nc2ccccc2c(-c2ccccc2)c1C(=O)N(C)c1ccc(Cl)cc1`, 2480 nM.
As for `CCOC(=O)c1c(N(CC)Cc2ccccc2)nc2ccccc2c1-c1ccccc1`, the figure is 540 nM; as for `CCN(Cc1ccccc1)Cc1ccccc1C(=O)N(CC)CC`, 8210 nM.
`CCN(Cc1ccccc1)Cc1c(C(=O)N(CC)CC)nc2ccccc2c1-c1ccccc1` had an IC50 of 4.1 nM.
In turn, `CCN(CC)C(=O)c1cc(-c2ccccc2)c2ccccc2n1` came in with a concentration for half-maximal inhibition (IC50) of 27 nM.
`Cc1ccc(CN2Cc3nc4ccccc4c(-c4ccccc4)c3C2=O)cc1` gave a half-inhibitory concentration (IC50) of 410 nM.
As for `CCN(CC)C(=O)c1c(C)nc2ccccc2c1-c1ccccc1`, the figure is > 10000 nM.
In the case of `CCOC(=O)c1c(Cl)nc2ccccc2c1-c1ccccc1` it was 3700 nM.

For orientation: IC50 means the concentration that gives 50% inhibition. A lower IC50 goes with greater potency.
